Source: PubChem
An excerpt weighted towards active compounds, which were near 1.9% of everything screened.
TbHK1 inh: Trypanosoma brucei hexokinase 1 inhibitors, primary screen, biochemical, G6PDH-coupled NADH absorbance, MLSCN library; hexokinase 1 [Trypanosoma brucei]; recombinant TbHK1, G6PDH-coupled NADH A340; inhibition, % at 10 µM; 220,000 compounds, 0.11% hits; AID 1430, 2008;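 active = inhibition of 50% or more in the single-dose primary screen; inactive = inhibition below 50%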
Runt-SMMHC FRET: inhibitors of RUNX1 Runt–CBFb-SMMHC binding, primary screen, biochemical, FRET, Cerulean-Runt, Venus-CBFb-SMMHC, uHTS; 220,000 compounds, 0.74% hits; Cerulean-Runt/Venus-CBFb-SMMHC FRET ratio 530/480, 1 h; inhibition, % at 20 µM;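 active = mean inhibition across duplicate retests at 20 µM reaching about 50%, limit read from the data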;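 also: 0% = DMSO wells and 100% = wells with excess untagged CBFb-SMMHC; inhibitors lower the FRET ratio by blocking Runt binding to CBFb-SMMHC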
Hck Nef HTS: inhibitors of Nef-activated human Hck kinase, primary screen, biochemical, Z-Lyte FRET, 384-well, Hck-YEEI; Tyrosine-protein kinase HCK (Homo sapiens), P08631; Recombinant Hck-YEEI plus Nef, Z-Lyte FRET kinase assay; inhibition, % at 20 µM; 220,000 compounds, 0.68% hits; AID 463187, 2010;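 active = Hck-Nef kinase inhibition above about 50%, limit read from the data; inactive = inhibition below that limit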;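 also: 0% = DMSO with Hck plus Nef and 100% = Hck alone without Nef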
Target sequence (P08631 whole entry, looked up): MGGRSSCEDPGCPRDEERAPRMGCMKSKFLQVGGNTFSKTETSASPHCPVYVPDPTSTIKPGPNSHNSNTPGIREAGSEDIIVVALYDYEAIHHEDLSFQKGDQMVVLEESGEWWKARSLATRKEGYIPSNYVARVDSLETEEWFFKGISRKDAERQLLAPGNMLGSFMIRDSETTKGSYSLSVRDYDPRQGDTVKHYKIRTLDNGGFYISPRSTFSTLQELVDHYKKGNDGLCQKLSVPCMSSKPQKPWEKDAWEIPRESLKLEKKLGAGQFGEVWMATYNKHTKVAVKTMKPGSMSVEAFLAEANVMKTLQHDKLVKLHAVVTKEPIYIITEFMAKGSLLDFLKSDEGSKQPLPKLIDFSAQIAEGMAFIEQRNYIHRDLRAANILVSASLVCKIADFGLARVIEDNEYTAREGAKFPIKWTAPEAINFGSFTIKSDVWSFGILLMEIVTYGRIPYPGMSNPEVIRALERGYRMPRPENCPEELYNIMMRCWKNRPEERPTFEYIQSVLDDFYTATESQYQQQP
RanGTP-Imp inh: inhibitors of RanGTP-importin-beta interaction, primary screen, biochemical, FRET, CFP-Ran, YFP-importin-beta, homogeneous; 300,000 compounds, 1.1% hits; inhibition, % (concentration not given with the values); AID 2216, 2009; Ran GTPase (GTP-bound) - importin-beta complex; cell-free CFP-Ran/YFP-importin-beta FRET ratio;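 active = more than half of the replicate wells show a fall in the fluorescence ratio signal beyond about 16%, limit read from the data, passing the limit was not always enough; inconclusive = exactly half of the replicate wells pass the set limit; inactive = fewer than half of replicates pass the limit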;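 also: 0% = DMSO wells and 100% = Ran loaded with GDP instead of GTP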
Runt-CBFb FRET: inhibitors of RUNX1 Runt–CBFb binding, primary screen, biochemical, FRET, Cerulean-Runt, Venus-CBFb, uHTS; Runt-related transcription factor 1 (Homo sapiens) + Core-binding factor subunit beta …; Cerulean-Runt/Venus-CBFb FRET ratio 530/480, 1 h; inhibition, % at 20 µM; 220,000 compounds, 0.46% hits;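 active = inhibition over about 50% at 20 µM in the single-dose screen, limit read from the data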;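 also: 0% = DMSO wells and 100% = excess unlabeled CBFb competitor control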
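Measured by: fluorescence energy transfer, 422 nm excitation, 530/480 nm emission; test system: Cerulean-tagged RUNX1 Runt domain (FRET donor) fusion protein; buffer or medium: Tris pH 7.5 buffer with BSA; compound: one dose, 20 µM compound, 1% DMSO; times: two 1 h room-temperature incubations shielded from light; benchmarks: unlabeled CBFb 5 µM, positive control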
Starred values were filed as active, the others as inactive; ? = inconclusive; . = not tested or not shown.

SMILES | TbHK1 inh | Runt-SMMHC FRET | Hck Nef HTS | RanGTP-Imp inh | Runt-CBFb FRET
CN1CCc2c(sc(NC(=O)c3ccc(S(=O)(=O)N4CCCCCC4)cc3)c2C(N)=O)C1 | . | . | . | 58* | .
N=c1c(S(=O)(=O)c2ccc(Cl)cc2)cc2c(=O)n3ccccc3nc2n1C1CCCC1 | . | . | . | 132* | .
CCNC(=S)N/N=C/c1cc(C)n(-c2ccc(Cl)cc2)c1C | -23 | 4 | -3 | 1 | 0
CCOC(=O)c1cc(C)[nH]c1C | -4 | 2 | 11 | 0 | 0
c1ccc(-c2ccc(-c3ccccn3)s2)nc1 | -55 | 4 | -5 | 18* | -3
N#CCCn1cc(/C=N/N=C2\NC(=O)C(CC(=O)O)S2)c(-c2ccc(F)cc2)n1 (centres undefined) | -35 | 0 | -8 | 2 | 1
CCOC(=O)C1=C(O)/C(=C/c2cn(CC(=O)N3CCCC3)c3ccccc23)SC1=Nc1ccccc1 | -9 | 83* | 10 | 0 | 21
COc1ccc(N2CCN(Cc3nc(-c4ccccc4)no3)CC2)cc1 | -7 | . | 23 | -1 | .
O=c1[nH]c(=O)c2ncc(-c3ccc(Cl)cc3)nc2[nH]1 | -4 | 85* | -4 | -1 | 54*
COc1ccc(CCNC(=O)CCc2cc(OC)c(OC)c(OC)c2)cc1OC | . | . | . | 0 | .
COc1ccc(CCNC(=O)COC(=O)/C=C/c2cc(OC)c(OC)c(OC)c2)cc1OC | -20 | 0 | 17 | . | 2
O=C(CCc1nc2ccccc2c(=O)[nH]1)Nc1nnc(SCc2ccc(F)cc2)s1 | . | . | . | -2 | .
COc1ccc(/C=N/NC(=O)c2nnn(-c3nonc3N)c2-c2cccs2)cc1OC | . | . | . | 3 | .
Cc1cccn2c(=O)c3cc(C(=O)NCCN4CCOCC4)c(=N)n(CCCN4CCOCC4)c3nc12 | . | . | . | 131* | .
COc1cc2ncnc(NCCc3ccccc3)c2cc1OC | -1 | -5 | 59* | 1 | 1
COc1cc(/C=C/C(=O)OCC(=O)N2CCc3ccccc3C2)ccc1O | -13 | 7 | 4 | 2 | -72
O=c1c(O)c(-c2cccs2)oc2ccccc12 | -1 | 79* | -6 | 93* | 19
O=C1NC2=C(C(=O)CCC2)C(c2ccccc2Cl)N1 (centres undefined) | . | . | . | -5 | .
Cc1ccc(S(=O)(=O)[N-]c2nc3ccccc3nc2-n2cc[n+](Cc3ccccc3)c2)cc1 | -6 | 39 | 13 | 14* | 19
Cc1ccc(/C=C/C(=O)c2ccc(C)cc2)cc1 | 15 | 1 | 7 | -2 | -3
O=C(N/N=C/c1ccc(N2CCCC2)c([N+](=O)[O-])c1)c1cccnc1 | -48 | 2 | 8 | ? | 12
CNc1ccc(Br)cc(C(=O)/C=C/c2cccc(OC)c2OC)c1=O | -18 | -19 | 0 | 3 | -1
O=C1C(=O)N(CCN2CCOCC2)C(c2ccccn2)/C1=C(/O)c1ccc(F)cc1 (centres undefined) | -39 | 4 | 0 | 19* | 5
O=C(Nc1ccc(NC(=O)c2cccs2)cc1)c1cccs1 | . | . | . | 0 | .
Cn1cc(Cl)c(C(=O)N/N=C/c2ccc3c4c(cccc24)CC3)n1 | . | . | . | 3 | .
SMILES | TbHK1 inh | Runt-SMMHC FRET | Hck Nef HTS | RanGTP-Imp inh | Runt-CBFb FRET
CC(C)Cc1nnc(NC(=O)CCC(=O)N2CCN(c3ccccc3F)CC2)s1 | . | . | . | 154* | .
O=C1NC(c2ccco2)Nc2sc3c(c21)CCN(Cc1ccccc1)C3 (centres undefined) | -13 | 59* | 12 | . | 49
CSCC[C@H](NC(=O)Cc1ccc(Cl)cc1)C(=O)N1CCC2(CC1)NCCc1[nH]cnc12 | . | . | . | -2 | .
CCOC(=O)N1CCc2c(sc(N)c2C#N)C1 | 7 | 1 | -2 | -3 | 14
CC[C@H](C)/C=C(C)/C=C/C1=CC2=CC(=O)[C@]3(C)OC(=O)[C@@H](C(C)=O)[C@@H]3C2=CO1 | -9 | 85* | -47 | 55* | 8
Oc1c(CN2CCN(c3ccccn3)CC2)cc(Cl)c2cccnc12 | -6 | -14 | -2 | 24* | -2
Cc1ccc(-n2cnc3cc(NCc4cccs4)ccc32)cc1 | -1 | 12 | -1 | 19* | 5
CCOc1ccc(C(C(=O)NCC2CCCO2)N(Cc2cccs2)C(=O)c2snc(C(N)=O)c2N)cc1 (centres undefined) | . | . | . | 4 | .
CCOC(=O)N1CCN(S(=O)(=O)c2ccc(C(=O)Nc3sc4c(c3C#N)CCC4)cc2)CC1 | -10 | -7 | 3 | 3 | -5
COC(=O)N1CCc2c(sc(NC(=O)C3COc4ccccc4O3)c2C(N)=O)C1 (centres undefined) | . | . | . | -1 | .
COc1ccc(C(=O)NC(=S)Nc2ccc(CN3CCOCC3)cc2)cc1OC | -22 | 2 | 18 | ? | 2
CC(=O)Oc1ccc(C(=O)Nc2cccc(NC(=O)c3ccco3)c2)cc1 | . | . | . | 0 | .
COc1cc(C2CC(=O)N3CN(Cc4ccco4)CSC3=C2C#N)ccc1OCc1ccccc1 (centres undefined) | -22 | 28 | 4 | 0 | -1
O=C(O)COc1ccccc1C(Nc1cccnc1)c1cc(Cl)c2cccnc2c1O (centres undefined) | 14 | -27 | 19 | -1 | -3
Cc1cccc(C)c1NC(=S)N1CC(C)OC(C)C1 (centres undefined) | -7 | -2 | -6 | -2 | -1
CN(CC(=O)O)S(=O)(=O)c1cccs1 | -7 | -5 | -2 | -1 | 0
CCCN(CCC)CC(O)Cn1cc(/C=C/C(=O)c2cccs2)c2ccccc21 (centres undefined) | 8 | -15 | -5 | 2 | -155
Cc1cc(C)c2c(N)c3cccc(C)c3nc2n1 | -2 | 79* | 5 | 126* | 5
COc1ccc(-c2onc3ccc(Br)cc23)cc1 | 9 | -20 | 2 | -8 | 14
CC(C)N1CCc2c(sc(NC(=O)CCc3ccccc3)c2C(N)=O)C1 | -2 | 92* | 22 | 130* | 78*
CCC1CN(S(=O)(=O)c2cc(-c3cc(C)no3)ccc2OC)c2cc(C)ccc2O1 (centres undefined) | . | . | . | -2 | .
CCOc1ccc(NC(=O)CCC(=O)O)cc1 | -2 | 0 | 1 | 24* | 2
Cc1ccc(Nc2[nH]c(=O)c3ccccc3c2C(=O)c2ccccc2)cc1 | . | . | . | 27* | .
CCO[C@@H]1OC(C(=O)NC2CC2)=C[C@H](C2CC2)[C@H]1CCCO | -11 | 0 | 26 | 30* | -1
Cc1cccn2c(=O)c3cc(S(=O)(=O)c4ccccc4)c(=N)n(Cc4cccnc4)c3nc12 | . | . | . | 139* | .
Cc1cccc(N(Cc2ccccc2)C(=O)c2cc(S(=O)(=O)N3CCOCC3)ccc2Cl)c1 | . | . | . | 3 | .
